Test results from ChEMBL document CHEMBL1156306, “Discovery, biological evaluation, and structure-activity relationship of amidine based sphingosine kinase inhibitors” (J Med Chem, 2010).
Activity calls are given as the source filed them. The calls are words filed in the database; no cut-off is given here.

What was measured:
[1] = biological target: T1, Sphingosine kinase 2 (Mus musculus) (UniProt Q9JIA7); test: Inhibition of mouse recombinant SPHK2 expressed in baculovirus-infected Sf9 cells in presence of sphingosine
T1 sequence (whole entry): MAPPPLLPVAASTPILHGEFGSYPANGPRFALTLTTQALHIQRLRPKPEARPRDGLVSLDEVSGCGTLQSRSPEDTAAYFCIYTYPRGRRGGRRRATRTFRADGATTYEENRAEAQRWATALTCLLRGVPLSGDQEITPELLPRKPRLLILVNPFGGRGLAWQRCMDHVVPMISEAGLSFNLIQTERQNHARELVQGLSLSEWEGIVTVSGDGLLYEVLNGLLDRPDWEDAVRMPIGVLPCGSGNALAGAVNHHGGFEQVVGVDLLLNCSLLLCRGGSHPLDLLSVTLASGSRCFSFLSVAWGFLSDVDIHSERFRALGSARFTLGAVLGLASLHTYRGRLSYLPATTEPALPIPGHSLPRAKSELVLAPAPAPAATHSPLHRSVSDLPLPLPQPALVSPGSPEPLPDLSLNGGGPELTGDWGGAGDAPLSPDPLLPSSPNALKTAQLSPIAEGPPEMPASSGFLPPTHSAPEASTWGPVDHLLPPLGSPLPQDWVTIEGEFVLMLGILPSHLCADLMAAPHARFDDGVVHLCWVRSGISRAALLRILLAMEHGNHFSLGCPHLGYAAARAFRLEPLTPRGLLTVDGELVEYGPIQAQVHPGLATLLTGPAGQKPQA
Method in brief: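 Enzyme source was a 10,000 × g supernatant of Sf9 cells infected for 72 h with baculovirus encoding mouse SphK2, using 2–3 μg protein per assay. Sphingosine phosphorylation conditions were as in an earlier report.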

[2] = biological target: Sphingosine kinase 1 (Homo sapiens) (UniProt Q9NYA1); conditions: Sf9
[3] = biological target: T1, Sphingosine kinase 2 (Mus musculus); test: Ratio of Ki to Km for mouse recombinant SPHK2 expressed in baculovirus-infected Sf9 cells
[4] = biological target: Diacylglycerol kinase gamma (Homo sapiens) (UniProt P49619); test: Inhibition of DAGgamma up to 100 uM
Method in brief: (§1)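 Recombinant diacylglycerol kinases (γ, δ1, ζ) tested with compound at concentrations up to 100 μM.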

[5] = biological target: T2, Diacylglycerol kinase delta (Homo sapiens) (UniProt Q16760); test: Inhibition of DAGdelta1 up to 100 uM; method in brief: as §1
T2 sequence (whole entry): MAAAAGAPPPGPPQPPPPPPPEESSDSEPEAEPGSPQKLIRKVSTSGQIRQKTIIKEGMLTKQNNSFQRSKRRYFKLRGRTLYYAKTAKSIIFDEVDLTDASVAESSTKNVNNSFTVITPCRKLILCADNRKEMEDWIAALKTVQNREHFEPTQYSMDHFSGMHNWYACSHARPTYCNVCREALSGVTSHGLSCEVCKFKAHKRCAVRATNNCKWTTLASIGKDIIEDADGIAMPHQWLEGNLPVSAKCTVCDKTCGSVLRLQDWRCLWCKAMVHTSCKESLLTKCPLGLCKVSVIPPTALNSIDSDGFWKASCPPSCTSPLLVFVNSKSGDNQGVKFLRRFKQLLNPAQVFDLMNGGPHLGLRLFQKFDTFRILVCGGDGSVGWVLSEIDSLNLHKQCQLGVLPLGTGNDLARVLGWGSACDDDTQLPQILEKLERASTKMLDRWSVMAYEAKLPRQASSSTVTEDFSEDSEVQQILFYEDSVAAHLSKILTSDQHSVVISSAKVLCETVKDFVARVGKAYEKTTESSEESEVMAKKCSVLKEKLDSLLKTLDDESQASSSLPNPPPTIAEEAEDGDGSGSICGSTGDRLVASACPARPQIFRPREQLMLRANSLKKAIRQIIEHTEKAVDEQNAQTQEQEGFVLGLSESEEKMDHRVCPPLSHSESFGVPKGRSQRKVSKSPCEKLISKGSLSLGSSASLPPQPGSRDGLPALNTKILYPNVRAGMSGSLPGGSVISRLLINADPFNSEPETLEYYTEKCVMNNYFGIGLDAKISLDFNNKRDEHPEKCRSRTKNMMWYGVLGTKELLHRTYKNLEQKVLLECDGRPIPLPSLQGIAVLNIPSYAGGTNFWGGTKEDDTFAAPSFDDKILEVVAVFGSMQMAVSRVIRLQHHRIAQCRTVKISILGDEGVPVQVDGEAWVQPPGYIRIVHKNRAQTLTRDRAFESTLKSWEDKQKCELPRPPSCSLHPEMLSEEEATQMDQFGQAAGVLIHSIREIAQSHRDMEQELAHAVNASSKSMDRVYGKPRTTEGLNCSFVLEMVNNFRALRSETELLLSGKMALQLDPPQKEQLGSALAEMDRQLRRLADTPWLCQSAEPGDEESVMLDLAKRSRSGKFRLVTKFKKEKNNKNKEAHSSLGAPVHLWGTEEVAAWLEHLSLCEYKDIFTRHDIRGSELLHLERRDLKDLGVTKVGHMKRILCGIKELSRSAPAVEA

[6] = biological target: Protein kinase C alpha type (Homo sapiens) (UniProt P17252); test: Inhibition of PKCalpha up to 10 uM
Method in brief: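 Compound tested at protein kinase C α at concentrations up to 10 μM.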

[7] = system: VSMC; test: Inhibition of FBS-induced SPHKk1 mRNA level in rat VSMC after 4 hrs by RT-PCR; assay type: functional
Method in brief: (§2)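 Rat aortic VSMC stimulated with 10% FBS for 4 h. Total RNA extracted with Trizol and reverse-transcribed. Sphk1 and Sphk2 mRNA measured by quantitative real-time PCR and normalized to 18S rRNA, N=3.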

[8] = system: VSMC; test: Inhibition of FBS-induced SPHKk2 mRNA level in rat VSMC after 4 hrs by RT-PCR; assay type: functional, cell-based; method in brief: as §2
[9] = biological target: T3, Sphingosine kinase 2 (Rattus norvegicus) (UniProt A6JB73); test: Inhibition of [32P]S1P/FBS-stimulated SPHK2 in rat VSMC after 12 hrs relative to control
T3 sequence (whole entry): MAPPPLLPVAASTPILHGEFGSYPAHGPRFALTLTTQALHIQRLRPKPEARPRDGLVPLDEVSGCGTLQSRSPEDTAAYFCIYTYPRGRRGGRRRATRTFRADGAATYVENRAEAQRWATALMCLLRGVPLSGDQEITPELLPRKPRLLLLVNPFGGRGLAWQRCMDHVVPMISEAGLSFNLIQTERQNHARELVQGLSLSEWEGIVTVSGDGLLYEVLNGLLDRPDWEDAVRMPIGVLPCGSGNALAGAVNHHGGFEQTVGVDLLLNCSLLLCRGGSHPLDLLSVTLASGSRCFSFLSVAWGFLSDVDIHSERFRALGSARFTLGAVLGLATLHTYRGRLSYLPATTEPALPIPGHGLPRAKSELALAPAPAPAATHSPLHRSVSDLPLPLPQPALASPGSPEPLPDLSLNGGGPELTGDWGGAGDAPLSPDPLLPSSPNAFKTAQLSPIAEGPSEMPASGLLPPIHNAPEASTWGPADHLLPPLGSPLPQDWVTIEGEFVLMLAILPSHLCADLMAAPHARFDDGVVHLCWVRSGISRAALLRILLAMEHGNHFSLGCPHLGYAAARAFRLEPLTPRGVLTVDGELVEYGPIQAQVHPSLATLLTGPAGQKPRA
Method in brief: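 Rat aortic VSMC stimulated with 10% FBS for 0, 3, 6 and 12 h. SphK2 activity measured as [32P]-S1P formation, N=3.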

[10] = system: VSMC; test: Inhibition of FBS-induced intracellular concentration of S1P in rat VSMC; assay type: functional, cell-based
[11] = Inhibition of FBS-induced cell proliferation of rat VSMC after 24 hrs by BrdU incorporation assay; assay type: functional, cell-based
Method in brief: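 Rat aortic VSMC pretreated with compound for 30 min, then stimulated with 10% FBS for 24 h. Proliferation measured by BrdU incorporation (10 μM BrdU) using an immuno-absorbance read-out, dose-response, N=6.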

[12] = Cytotoxicity against rat VSMC assessed as cell viability at 0.1 to 100 uM; assay type: cell-based; conditions: in the assay text read “0.001 to 100 uM” for “0.1 to 100 uM”
Method in brief: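 Rat aortic vascular smooth muscle cells, cultured in vitro, exposed to compound across 0.001–100 μM. Cytotoxic response read with the MultiTox-Fluor fluorescence assay, using 20 μM cyclosporine A as reference, N=3.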

[13] = system: VSMC; test: Inhibition of serum-induced cell proliferation of rat VSMC
[14] = Cytotoxicity against rat VSMC assessed as cell viability at 10 uM by microscopical analysis

Sphingosine kinase 1 (Homo sapiens), sequence (Q9NYA1 whole entry): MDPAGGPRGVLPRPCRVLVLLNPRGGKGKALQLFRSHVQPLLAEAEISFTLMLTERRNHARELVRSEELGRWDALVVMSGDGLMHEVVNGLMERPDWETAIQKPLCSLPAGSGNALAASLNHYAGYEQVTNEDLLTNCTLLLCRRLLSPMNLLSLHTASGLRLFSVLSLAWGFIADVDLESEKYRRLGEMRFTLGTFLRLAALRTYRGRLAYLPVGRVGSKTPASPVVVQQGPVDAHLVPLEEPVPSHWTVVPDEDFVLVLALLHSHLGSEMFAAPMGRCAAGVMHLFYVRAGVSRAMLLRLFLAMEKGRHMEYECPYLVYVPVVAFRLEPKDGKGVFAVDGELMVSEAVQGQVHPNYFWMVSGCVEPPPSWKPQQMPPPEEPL
Diacylglycerol kinase gamma (Homo sapiens), sequence (P49619 whole entry): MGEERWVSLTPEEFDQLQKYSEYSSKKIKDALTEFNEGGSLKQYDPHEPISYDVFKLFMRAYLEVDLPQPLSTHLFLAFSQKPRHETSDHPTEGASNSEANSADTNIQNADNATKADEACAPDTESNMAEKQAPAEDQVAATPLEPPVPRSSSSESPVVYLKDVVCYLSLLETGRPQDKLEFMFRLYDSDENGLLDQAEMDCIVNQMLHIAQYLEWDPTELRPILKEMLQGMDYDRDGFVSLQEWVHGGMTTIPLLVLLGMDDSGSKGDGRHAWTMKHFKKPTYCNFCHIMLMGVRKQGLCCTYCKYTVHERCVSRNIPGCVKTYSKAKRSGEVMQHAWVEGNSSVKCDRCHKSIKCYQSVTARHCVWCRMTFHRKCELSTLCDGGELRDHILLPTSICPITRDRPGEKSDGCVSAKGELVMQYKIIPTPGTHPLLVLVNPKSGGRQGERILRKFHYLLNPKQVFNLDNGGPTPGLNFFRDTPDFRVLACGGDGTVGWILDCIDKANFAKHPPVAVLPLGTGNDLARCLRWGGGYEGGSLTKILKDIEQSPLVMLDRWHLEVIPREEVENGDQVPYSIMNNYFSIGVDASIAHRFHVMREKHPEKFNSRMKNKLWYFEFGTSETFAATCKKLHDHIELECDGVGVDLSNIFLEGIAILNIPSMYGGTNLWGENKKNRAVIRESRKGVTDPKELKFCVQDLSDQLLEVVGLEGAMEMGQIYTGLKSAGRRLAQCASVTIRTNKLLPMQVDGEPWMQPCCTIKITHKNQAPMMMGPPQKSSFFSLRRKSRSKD

| Ki [1] [µM] | Ki [2] [µM] | Ratio [3] | Structure (SMILES) | also measured |
| --- | --- | --- | --- | --- |
| 4 | 5 | 0.8 | CCCCCCCCCCc1ccc(C(=O)NC2(C(=N)N)CC2)cc1 | – |
| > 100 | 8.4 | > 20 | CCCCCCCCCCCCCCc1ccc(NC(=O)C2(C(=N)N)CC2)cc1 | – |
| 10 | 36 | 2 | CCCCCCCCCCCCCCCCc1ccc(C(=O)NC2(C(=N)N)CC2)cc1 | – |
| 0.5 | 0.2 | 0.1 | CCCCCCCCCCCCc1ccc(C(=O)NC2(C(=N)N)CC2)cc1 | inhibition [4]: inactive; inhibition [5]: inactive; inhibition [6]: inactive |
| 32 | 10 | 6.4 | CCCCCCCCCCCCCCc1ccc(C(=O)NC2(C(=N)N)CC2)cc1 | – |
| 23 | 25 | 4.6 | CCCCCCCCc1ccc(C(=O)NC2(C(=N)N)CC2)cc1 | – |

The remaining lines, values behind:

| Structure (SMILES) | Ki [1] [µM] | Ki [2] [µM] | Ratio [3] | also measured |
| --- | --- | --- | --- | --- |
| CCCCCCCCCCCCc1ccc(NC(=O)C2(C(=N)N)CC2)cc1 | 6 | 0.3 | 1.2 | inhibition [4]: inactive; inhibition [5]: inactive; inhibition [6]: inactive |
| CCCCCCCCCCCCCCCCc1ccc(NC(=O)C2(C(=N)N)CC2)cc1 | > 100 | 30 | > 20 | – |
| CCCCCCCCCCc1ccc(NC(=O)C2(C(=N)N)CC2)cc1 | 4 | 3 | 0.8 | – |
| CCCCCCCCc1ccc(C(=O)N[C@@H](C)C(=N)N)cc1.Cl | 20 | 55 | 4 | inhibition [7]: inactive; inhibition [8]: inactive; inhibition [9]: inactive; inhibition [10]: Active; EC50 [11]: 10 µM; Activity [12]: Non-toxic; inhibition [13]: Active; Activity [14]: Non-toxic |
| CCCCCCCCc1ccc(C(=O)N[C@H](C)C(=N)N)cc1 | 25 | > 100 | 5 | – |
| CCCCCCCCc1ccc(C(=O)NCC(=N)N)cc1 | 60 | > 100 | 12 | – |
| CCCCCCCCc1ccc(C(=O)N[C@@H](C)C(N)=O)cc1 | > 100 | > 100 | > 20 | – |
| CCCCCCCCc1ccc(C(=O)N[C@@H](C)C(=O)O)cc1 | > 100 | > 100 | > 20 | – |
